Entries after “also recorded” stand apart in the source; their conditions may differ.
What was measured:
[1] = system: patients with mild-to-moderate probable AD; settings: cited from earlier work
rat hippocampal slices = settings: cited from earlier work
healthy male subjects = experiment: Safety and tolerability; type: in vivo, human
Summary of the method: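 Randomized, double-blind, placebo-controlled single-dose escalation, 3:1 active:placebo (six and two per group). Males 21–50 y, BMI 18.5–29.9 kg m−2, CYP2C19 EMs or PMs, dosed four per day ≥1 h apart, ≥5 days between levels. Monitored AEs, laboratory tests, physical exam, vital signs, cardiac monitoring, 12-lead ECG and 16-item Bond–Lader 100 mm mood VAS. Investigators rated tolerability on a four-point scale. Descriptive statistics.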

[2] = preclinical studies; cited from earlier work
[3] = Plasma pharmacokinetics after single rising oral doses of BI 409306; type: in vivo, human; settings: for AUC0–∞ ratio of tablet to solution: EM; for Cl F^−1: geometric mean (gCV%)
Summary of the method: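 Healthy males (21–50 y), CYP2C19-genotyped as homozygous EMs or PMs, given single oral doses after a ≥10 h fast: solution 0.5–5 mg, tablets 10–350 mg; PMs given 10 mg, then 100 mg tablet. Tablet/solution crossover at 5 and 50 mg. Plasma sampled −2 h to 24 h (48, 72 h if ≥10 mg). HPLC-MS/MS with isotope-labelled internal standard. Noncompartmental analysis; log-scale ANOVA for formulation and genotype.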

[4] = Urinary excretion after single oral doses of BI 409306; type: in vivo, human; settings: for fe0–4: urine 0 h to 4 h, geometric mean (gCV%)
Summary of the method: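 Drug amounts were measured by HPLC-MS/MS, giving amounts and fractions excreted per interval. Dose proportionality of Ae0–4 was tested by linear regression in EMs and by a mixed-effects linear model in PMs, with a 95% CI on the slope.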

[5] = after administration of 50 mg tablets
[6] = dose levels of 10 mg and 100 mg
[7] = single oral dose 2 mg sol EM (n = 6)
[8] = single oral dose 5 mg sol EM (n = 6)
[9] = single oral dose 5 mg tab EM (n = 6)
[10] = single oral dose 10 mg tab EM (n = 6)
[11] = single oral dose 10 mg tab PM (n = 6)
[12] = single oral dose 50 mg sol EM (n = 8)
[13] = single oral dose 50 mg tab EM (n = 6)
[14] = single oral dose 100 mg tab EM (n = 5)
[15] = single oral dose 100 mg tab PM (n = 6)
[16] = single oral dose 200 mg tab EM (n = 6)
[17] = single oral dose 350 mg tab EM (n = 6)

C[C@@H]1CN(Cc2ncccn2)C[C@H]1c1nc2c(cnn2C2CCOCC2)c(=O)[nH]1 [PF‐04447943, 6‐[(3S,4S)‐4‐methyl‐1‐(pyrimidin‐2‐ylmethyl)pyrrolidin‐3‐yl]‐1‐(tetrahydro‐2H‐pyran‐4‐yl)‐1,5‐dihydro‐4H‐pyrazolo[3,4‐d]pyrimidin‐4‐one]
incidence of severe AEs [1]: comparable to that with placebo

O=c1[nH]c(Cc2ccccn2)nc2c1cnn2C1CCOCC1 [BI 409306]
synaptic plasticity (LTP) (rat hippocampal slices): enhancement of LTP
AE: Dizziness (healthy male subjects; 2 mg sol EM (n = 6)): 1 (16.7) n (%)
AE: Gastrointestinal disorders (healthy male subjects; 2 mg sol EM (n = 6)): 1 (16.7) n (%)
AE: Headache (healthy male subjects; 2 mg sol EM (n = 6)): 1 (16.7) n (%)
AE: Nausea (healthy male subjects; 2 mg sol EM (n = 6)): 1 (16.7) n (%)
AE: Nervous system disorders (healthy male subjects; 2 mg sol EM (n = 6)): 2 (33.3) n (%)
AE: Headache (healthy male subjects; 5 mg tab EM (n = 6)): 1 (16.7) n (%)
AE: Nervous system disorders (healthy male subjects; 5 mg tab EM (n = 6)): 1 (16.7) n (%)
AE: Diarrhoea (healthy male subjects; 10 mg tab PM (n = 6)): 1 (16.7) n (%)
AE: Gastrointestinal disorders (healthy male subjects; 10 mg tab PM (n = 6)): 1 (16.7) n (%)
AE: Headache (healthy male subjects; 10 mg tab PM (n = 6)): 2 (33.3) n (%)
AE: Nervous system disorders (healthy male subjects; 10 mg tab PM (n = 6)): 2 (33.3) n (%)
AE: Cardiac disorders (healthy male subjects; 50 mg tab EM (n = 6)): 1 (16.7) n (%)
AE: Extrasystoles (healthy male subjects; 50 mg tab EM (n = 6)): 1 (16.7) n (%)
AE: Palpitations (healthy male subjects; 50 mg tab EM (n = 6)): 1 (16.7) n (%)
AE: Chromatopsia (healthy male subjects; 100 mg tab PM (n = 6)): 1 (16.7) n (%)
AE: Eye disorders (healthy male subjects; 100 mg tab PM (n = 6)): 2 (33.3) n (%)
AE: Headache (healthy male subjects; 100 mg tab PM (n = 6)): 2 (33.3) n (%)
AE: Nervous system disorders (healthy male subjects; 100 mg tab PM (n = 6)): 2 (33.3) n (%)
AE: Photopsia (healthy male subjects; 100 mg tab PM (n = 6)): 1 (16.7) n (%)
AE: Presyncope (healthy male subjects; 100 mg tab PM (n = 6)): 1 (16.7) n (%)
AE: Headache (healthy male subjects; 200 mg tab EM (n = 6)): 1 (16.7) n (%)
AE: Nervous system disorders (healthy male subjects; 200 mg tab EM (n = 6)): 2 (33.3) n (%)
AE: Photophobia (healthy male subjects; 200 mg tab EM (n = 6)): 1 (16.7) n (%)
AE: Photopsia (healthy male subjects; 200 mg tab EM (n = 6)): 2 (33.3) n (%)
AE: Somnolence (healthy male subjects; 200 mg tab EM (n = 6)): 1 (16.7) n (%)
AE: Blurred vision (healthy male subjects; 350 mg tab EM (n = 6)): 1 (16.7) n (%)
AE: Cardiac disorders (healthy male subjects; 350 mg tab EM (n = 6)): 1 (16.7) n (%)
AE: Chromatopsia (healthy male subjects; 350 mg tab EM (n = 6)): 1 (16.7) n (%)
AE: Dry mouth (healthy male subjects; 350 mg tab EM (n = 6)): 1 (16.7) n (%)
AE: Gastrointestinal disorders (healthy male subjects; 350 mg tab EM (n = 6)): 2 (33.3) n (%)
AE: Nausea (healthy male subjects; 350 mg tab EM (n = 6)): 1 (16.7) n (%)
AE: Nervous system disorders (healthy male subjects; 350 mg tab EM (n = 6)): 1 (16.7) n (%)
AE: Photophobia (healthy male subjects; 350 mg tab EM (n = 6)): 1 (16.7) n (%)
AE: Photopsia (healthy male subjects; 350 mg tab EM (n = 6)): 2 (33.3) n (%)
AE: Sinus tachycardia (healthy male subjects; 350 mg tab EM (n = 6)): 1 (16.7) n (%)
AE: Somnolence (healthy male subjects; 350 mg tab EM (n = 6)): 1 (16.7) n (%)
dose up to which generally safe and well tolerated (healthy male subjects; CYP2C19 EM healthy male subjects): up to 350 mg
subjects with headache (healthy male subjects; CYP2C19 EMs treated with BI 409306, all dose groups): three
subjects with photophobia/increased sensitivity to light (healthy male subjects; CYP2C19 EMs, all dose groups): three
subjects with photopsia/flashing lights (healthy male subjects; CYP2C19 EMs, all dose groups): five
dose up to which generally safe and well tolerated (healthy male subjects; CYP2C19 PM healthy male subjects): up to 100 mg
subjects with headache (healthy male subjects; CYP2C19 PMs treated with BI 409306 (10 mg and 100 mg)): four
intensity of AEs (healthy male subjects; all AEs): mild to moderate
B&L VAS scores: effects on mood, vigilance or stress levels (healthy male subjects; data not shown): no clinically relevant effects; also recorded: did not reveal any clinically relevant effects
abnormalities in laboratory results, ECG findings or vital signs (healthy male subjects; exception: one episode of transient sinus tachycardia): No relevant abnormalities
overall safety and tolerability (healthy male subjects; healthy male subjects, single rising doses): generally safe and well tolerated
onset of nervous system and eye disorder AEs after administration (healthy male subjects; most frequently reported AEs): 20 to 30 min
time within which AEs mostly resolved (healthy male subjects; nervous system and eye disorders): 1 to 2 h
serious AEs (healthy male subjects; single doses 0.5–350 mg, EMs and PMs): No serious AEs occurred; also recorded: No serious AEs were reported
highest (maximum) tolerated dose (healthy male subjects; single oral dose, CYP2C19 EMs): 350 mg
memory performance [2]: improved memory performance
AUC0–∞ ratio of tablet to solution ([3]; 5 mg dose, 90% CI: 87.6%, 111%): 98.5%
ratio (CYP2C19 PM to EM) of Cmax ([3]; 10 mg dose, 90% CI: 125%, 401%): 224%
ratio (CYP2C19 PM to EM) of AUC0–∞ ([3]; 10 mg dose, 90% CI: 291%, 843%): 496%
AUC0–∞ ratio of tablet to solution ([3]; 50 mg dose, 90% CI: 59.6%, 119%): 84.2%
ratio (CYP2C19 PM to EM) of Cmax ([3]; 100 mg dose, 90% CI: 124%, 421%): 228%
ratio (CYP2C19 PM to EM) of AUC0–∞ ([3]; 100 mg dose, 90% CI: 254%, 677%): 415%
reduction of gMean AUC, tablet versus oral solution [3, 5]: approximately 16%
reduction of gMean Cmax, tablet versus oral solution [3, 5]: approximately 20%
time following dose within which BI 409306 was eliminated ([3]; all DGs): ≤ 24 h
AUC0–∞ in CYP2C19 PMs compared with EMs [3, 6]: 4.1–5.0 fold
Cmax in CYP2C19 PMs compared with EMs [3, 6]: 2.2–2.3 fold
Cl F^−1 ([3]; single oral dose 0.5 mg sol EM (n = 6)): 6770 (50.4) ml min^−1
Cl F^−1 [3, 7]: 5130 (41.3) ml min^−1
Cl F^−1 [3, 8]: 3490 (27.0) ml min^−1
Cl F^−1 [3, 9]: 3540 (32.2) ml min^−1
Cl F^−1 [3, 10]: 5580 (69.8) ml min^−1
Cl F^−1 [3, 11]: 1120 (35.5) ml min^−1
Cl F^−1 ([3]; single oral dose 25 mg tab EM (n = 6)): 3810 (49.4) ml min^−1
Cl F^−1 [3, 12]: 4130 (42.9) ml min^−1
Cl F^−1 [3, 13]: 4970 (82.0) ml min^−1
Cl F^−1 [3, 14]: 3660 (68.5) ml min^−1
Cl F^−1 [3, 15]: 882 (21.4) ml min^−1
Cl F^−1 [3, 16]: 2730 (44.4) ml min^−1
Cl F^−1 [3, 17]: 2350 (17.1) ml min^−1
urinary excretion of BI 409306 ([4]; CYP2C19 EMs): < 2 % of the dose
dose proportionality exponent β of the power model for Ae0–4 ([4]; CYP2C19 EMs, entire dose range, 95% CI: 0.98, 1.12): 1.05
urinary excretion of BI 409306 ([4]; CYP2C19 PMs): up to 2.68 % of the dose
fe0–4 [4, 7]: 0.483 (46.5) %
fe0–4 [4, 8]: 0.583 (26.0) %
fe0–4 [4, 9]: 0.611 (24.2) %
fe0–4 [4, 10]: 0.461 (60.2) %
fe0–4 [4, 11]: 1.30 (14.3) %
fe0–4 [4, 12]: 0.594 (48.1) %
fe0–4 [4, 13]: 0.523 (56.9) %
fe0–4 [4, 14]: 0.597 (53.0) %
fe0–4 [4, 15]: 1.78 (23.3) %
fe0–4 [4, 16]: 0.676 (48.8) %
fe0–4 [4, 17]: 0.786 (24.0) %

— paper PMC5061793 (British Journal of Clinical Pharmacology, 2016)
